# Experimental data: publication PMC4935662 (Molecular pharmaceutics, 2016)
# Tests used:
# [1] = test system: blood-brain barrier (BBB); assay: In situ rat brain perfusion of Gd-DTPA, quantitative T1 mapping MRI; type: in vivo, Sprague-Dawley rats; conditions: Gd-DTPA 0.6 mmol/kg, brain-ventral
# Method in brief: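 Adult male Sprague-Dawley rats (250–350 g). A 10-sec saline post-perfusion wash followed. Sacrificed animals underwent quantitative T1 mapping MRI at room temperature; R1 = 1/T1 was taken per brain region.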
# [2] = single administration at 1.0 mmol/kg in rats; cited from earlier work
# [3] = test system: blood-brain barrier (BBB); conditions: cited from earlier work
# [4] = cited from earlier work
compound,measurement,setting,value
"O=C([O-])CN(CCN(CC(=O)[O-])CC(=O)O)CCN(CC(=O)[O-])CC(=O)O.[Gd+3] [Gd-DTPA, gadolinium-diethylenetriaminepentaacetate]","R1 values, Gd-DTPA in presence of HAV6 compared to Gd-DTPA and vehicle","[1]; HAV6 1.0 mM, olfactory bulb, hippocampus, cerebellum, deep-rostral, deep-caudal regions",more significantly increased R1 values
same,"R1 values, Gd-DTPA and vehicle compared to vehicle only","[1]; cortex, deep-caudal",increased R1 values
same,tolerability / organ toxicity,[2],well tolerated without any organ toxicity
"Ac-SHAVSS-NH2 [HAV6, Ac-SHAVSS-NH2]",brain delivery of IRdye 800cw-PEG delivered 1 h after administration of peptide,[3]; 25 kDa IRdye 800cw-PEG,no enhancement of brain delivery
same,duration of BBB opening,[3]; Balb/c mice,less than 1 h
"CC[C@@]1(O)C(=O)OCc2c1cc1n(c2=O)Cc2cc3ccccc3nc2-1 [CPT, camptothecin]",time of conversion to the CPT-carboxylate form,[4]; phosphate-buffered saline solution containing 4% human plasma,11 min
same,pH below which the lactone group is stable,"[4]; undergoes lactone hydrolysis to CPT-carboxylate at pH 7.4, no reference given",< 5.5
